Measured values gathered from unrelated publications.
Compare with care: the assays were run in different laboratories.
Adora2a: Adenosine receptor A2a (Adora2a, Rattus norvegicus, UniProt P30543)
AGTR2: Type-2 angiotensin II receptor (AGTR2, Homo sapiens, UniProt P50052)
DRD1: D(1A) dopamine receptor (DRD1, Homo sapiens, UniProt P21728)
Urease: Urease (Canavalia ensiformis, UniProt P07374)

CCCCN1CCCn2c1nc1c2c(=O)n(C)c(=O)n1C
Ki (Adora2a; ligand displacement, radioligand; cell membranes): 1.75 µM

N#Cc1c(N)nc2sc(C(N)=O)c(N)c2c1-c1ccc2c(c1)OCO2
Ki (Adora2a; ligand displacement, radioligand; cell membranes): 1.06 µM

CCC(C)[C@H](NC(=O)c1cccc(C(=O)N(CC)Cc2ccccc2)c1)C(=O)O (stereo in doubt)
Ki (AGTR2; ligand displacement in cells, radioligand): 11 µM

O=C1c2ccccc2CCCN1CCCCN1CCN(c2ccccn2)CC1
Ki (DRD1; cell-free assay, radioligand): 1.26 µM

CCC(C)[C@H](NC(=O)c1ccc(C)c(C(=O)N(CC)CC)c1)C(=O)O (stereo in doubt)
Ki (AGTR2; ligand displacement in cells, radioligand): 2.4 µM

COc1cccc(-c2c(C#N)c(N)nc(SCc3cccc(C)n3)c2C#N)c1
Ki (Adora2a; ligand displacement, radioligand; cell membranes): 0.0483 µM

CCCCN1CCCn2c1nc1c2c(=O)n(CCC)c(=O)n1CCC
Ki (Adora2a; ligand displacement, radioligand; cell membranes): 0.3 µM

Cc1cc(C)c2c(c1)[C@@H](N(Cc1cc(C(F)(F)F)cc(C(F)(F)F)c1)c1nnn(C)n1)CCCN2C[C@H]1CC[C@H](C(=O)O)CC1
Ki (Cytochrome P450 2B6 (CYP2B6, Homo sapiens, UniProt P20813); enzyme activity, inhibitor; human, liver microsomes; pH 7.4): 6.3 µM

Oc1ccccc1OCc1nn2c(-c3cccc(Br)c3)nnc2s1
Ki (Urease; enzyme activity, inhibitor): 2.25 µM

CC(C)CN1CCCn2c1nc1c2c(=O)n(C)c(=O)n1C
Ki (Adora2a; ligand displacement, radioligand; cell membranes): 0.87 µM

N#Cc1c(N)nc(SCC(N)=O)c(C#N)c1-c1ccc2c(c1)OCO2
Ki (Adora2a; ligand displacement, radioligand; cell membranes): 0.429 µM

CC(C)CCCC(C)N1CCCn2c1nc1c2c(=O)n(C)c(=O)n1C (centres unmarked)
Ki (Adora2a; ligand displacement, radioligand; cell membranes): 2.03 µM

CCC(C)[C@H](NC(=O)c1cccc(C(=O)N(C)Cc2ccccc2)c1)C(=O)O (stereo in doubt)
Ki (AGTR2; ligand displacement in cells, radioligand): 9 µM

CC(C)N1CCCn2c1nc1c2c(=O)n(C)c(=O)n1C
Ki (Adora2a; ligand displacement, radioligand; cell membranes): 4.95 µM

CCc1ccc(C(=O)N[C@H](C(=O)O)C(C)CC)cc1C(=O)N(C)Cc1ccccc1 (stereo in doubt)
Ki (AGTR2; ligand displacement in cells, radioligand): 16 µM

CC1Cc2ccccc2N1C(=O)NCCCCN(C)[C@@H]1Cc2cccc3[nH]c(=O)n(c23)C1 (mixture of isomers)
Ki (DRD1; ligand displacement, radioligand): > 10 µM

N#Cc1c(N)nc(SCc2cccc(C(=O)O)c2)c(C#N)c1-c1ccccc1
Ki (Adora2a; ligand displacement, radioligand; cell membranes): 0.634 µM

CCC(C)[C@H](NC(=O)c1ccc(C(=O)N(C)Cc2ccccc2)cc1)C(=O)O (stereo in doubt)
Ki (AGTR2; ligand displacement in cells, radioligand): > 100 µM

CCCCCCN1CCCn2c1nc1c2c(=O)n(C)c(=O)n1C
Ki (Adora2a; ligand displacement, radioligand; cell membranes): 0.82 µM

COc1ccc(-c2c(C#N)c(N)nc(SCC(N)=O)c2C#N)cc1
Ki (Adora2a; ligand displacement, radioligand; cell membranes): 1.47 µM

CCc1nc2cc(OCCCCN3CCC(c4cccc(Cl)c4Cl)CC3)ccc2s1
Ki (Sodium-dependent serotonin transporter (SLC6A4, Homo sapiens, UniProt P31645); ligand displacement, radioligand): 0.58 µM

CC(=O)NO
Ki (Urease; enzyme activity, inhibitor): 18.1 µM

CCC(C)[C@H](NC(=O)c1ccc(C)c(C(=O)N(CC)Cc2ccccc2)c1)C(=O)O (stereo in doubt)
Ki (AGTR2; ligand displacement in cells, radioligand): 3.4 µM

CCCCCN1CCCn2c1nc1c2c(=O)n(C)c(=O)n1C
Ki (Adora2a; ligand displacement, radioligand; cell membranes): 3.06 µM

CCC(C)[C@H](NC(=O)c1ccc(C)c(C(=O)N(Cc2ccccc2)Cc2ccccc2)c1)C(=O)O (stereo in doubt)
Ki (AGTR2; ligand displacement in cells, radioligand): 2.5 µM

N#Cc1c(N)nc(SCC(N)=O)c(C#N)c1-c1ccc(O)cc1
Ki (Adora2a; ligand displacement, radioligand; cell membranes): 0.338 µM
